The source made the active and inactive calls. The rule behind the calls is not given here.
Tests used:
NCI-H1975 [1] = test: Induction of apoptosis in human NCI-H1975 cells assessed as viable cells at 5 uM incubated for 48 hrs by propidium iodide and annexin-V FITC staining based flow cytometry (Rvb =88.95% ); format: functional; details: read-out: Activity
NCI-H1975 [2] = test: Induction of apoptosis in human NCI-H1975 cells assessed as viable cells at 0.5 uM incubated for 48 hrs by propidium iodide and annexin-V FITC staining based flow cytometry (Rvb =88.95% ); format: functional; details: read-out: Activity
NCI-H1975 [3] = test: Induction of apoptosis in human NCI-H1975 cells assessed as necrotic cells at 5 uM incubated for 48 hrs by propidium iodide and annexin-V FITC staining based flow cytometry (Rvb =0.18% ); format: functional
NCI-H1975 [4] = test: Induction of apoptosis in human NCI-H1975 cells assessed as late apoptotic cells at 2.5 uM incubated for 48 hrs by propidium iodide and annexin-V FITC staining based flow cytometry (Rvb =4.20 %); format: functional
[5] = target: Receptor tyrosine-protein kinase erbB-2 (Homo sapiens, UniProt P04626); test: Inhibition of HER2 (unknown origin) by mobility shift assay
Procedure, shortened: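 In vitro kinase activity was measured by mobility shift assay, run by a contract provider.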

NCI-H1975 [6] = test: Induction of apoptosis in human NCI-H1975 cells assessed as necrotic cells at 2.5 uM incubated for 48 hrs by propidium iodide and annexin-V FITC staining based flow cytometry (Rvb =0.18% ); format: functional
SK-BR-3 = test: Antiproliferation activity against human SK-BR-3 cells incubated for 72 hrs by MTT assay; format: functional, cell-based; details: SK-BR-3, 72 h
Procedure, shortened: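 MTT assay. About 0.5–1 × 10⁴ cells/well were pre-incubated 12 h at 37 °C in 5% CO₂, then exposed to a concentration series of compound for 72 h. Formazan was dissolved in DMSO and absorbance read at 490 nm. Three wells per condition, three independent experiments. IC50 is the mean ± SD from the dose-response curves.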

NCI-H1975 [7] = test: Induction of apoptosis in human NCI-H1975 cells assessed as viable cells at 2.5 uM incubated for 48 hrs by propidium iodide and annexin-V FITC staining based flow cytometry (Rvb =88.95% ); format: functional; details: read-out: Activity
FHC = test: Cytotoxicity against human FHC cells assessed as reduction of cell viability incubated for 72 hrs by MTT assay; format: ADME, cell-based
NCI-H1975 [8] = test: Induction of apoptosis in human NCI-H1975 cells assessed as late apoptotic cells at 0.5 uM incubated for 48 hrs by propidium iodide and annexin-V FITC staining based flow cytometry (Rvb =4.20 %); format: functional
NCI-H838 = test: Antiproliferation activity against human NCI-H838 cells incubated for 72 hrs by MTT assay; format: functional, cell-based; details: NCI-H838, 72 h
[9] = target: Histone deacetylase (Homo sapiens) (UniProt Q13547+O15379+Q9UBN7+Q92769+Q9UQL6+Q8WUI4+Q9BY41+Q96DB2+P56524+Q9UKV0+Q969S8); test: Inhibition of HDAC in human NCI-H1975 cells assessed as increase in histone H3 acetylation after 48 hrs by Western blot analysis; format: cell-based; details: dose 0.5-5 µM
Procedure, shortened: (§1)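 Cells were treated with compound for 48 h and lysed on ice for 30 min in RIPA buffer with protease and phosphatase inhibitors. Lysates were cleared at 14000 g, 4 °C, and protein quantified by BCA. Samples were boiled in loading buffer, run on 10–12% SDS-PAGE and transferred to PVDF. Membranes were blocked 2 h, incubated in primary antibody overnight at 4 °C, then in secondary antibody 2 h at room temperature.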

[10] = Antiproliferative activity against human NCI-H820 cells incubated for 72 hrs by MTT assay; format: functional, cell-based; details: NCI-H820, 72 h
NCI-H1975 [11] = test: Down regulation of EGFR protein expression in human NCI-H1975 cells at 0.5 to 5 uM after 48 hrs by Western blot analysis; format: functional, cell-based; details: dose 0.5-5 µM; procedure, shortened: as §1
NCI-H1975 [12] = test: Induction of apoptosis in human NCI-H1975 cells assessed as early apoptotic cells at 5 uM incubated for 48 hrs by propidium iodide and annexin-V FITC staining based flow cytometry (reference value: 6.67 %); format: functional
L02 = test: cytotoxicity against human HL-7702 cells assessed as reduction of cell viability incubated for 72 hrs by MTT assay; format: ADME, cell-based; details: L02, 72 h
[13] = target: T1, Epidermal growth factor receptor (Homo sapiens, UniProt P00533); test: Inhibition of EGFR in human NCI-H1975 cells assessed as reduction in EGFR phosphorylation at Tyr-1068 residues after 48 hrs by Western blot analysis; format: cell-based; details: dose 0.5-5 µM; procedure, shortened: as §1
NCI-H1975 [14] = test: Cytotoxicity against human NCI-H1975 cells assessed as inhibition of colony formation incubated for 7 days by crystal violet based colony formation assay; format: functional, cell-based; details: dose 0.5-5 µM, time 7.0 day
Procedure, shortened: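 NCI-H1975 cells, 1 × 10⁴/well, were seeded in 6-well plates and cultured 12 h. They were then treated with compound for 7 days. Colonies were fixed in 10% buffered formalin for 1 h and stained with crystal violet for 1 h.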

[15] = target: T1, Epidermal growth factor receptor; test: Inhibition of EGFR in human NCI-H1975 cells assessed as reduction in AKT phosphorylation at S473 residues at 0.5 to 5 uM after 48 hrs by Western blot analysis; format: cell-based; details: dose 0.5-5 µM; procedure, shortened: as §1
cells = format: cell-based; details: BaF3, 72 h
NCI-H1975 [16] = test: Induction of apoptosis in human NCI-H1975 cells assessed as increase in cleaved-PARP level at 0.5 to 5 uM after 48 hrs by Western blot analysis; format: functional, cell-based; details: dose 0.5-5 µM; procedure, shortened: as §1
NCI-H1975 [17] = test: Induction of apoptosis in human NCI-H1975 cells assessed as increase in cleaved-caspase 8 level at 0.5 to 5 uM after 48 hrs by Western blot analysis; format: functional, cell-based; details: dose 0.5-5 µM; procedure, shortened: as §1
[18] = target: T1, Epidermal growth factor receptor; test: Inhibition of EGFR in human NCI-H1975 cells assessed as reduction in EGFR phosphorylation at Tyr-1173 residues after 48 hrs by Western blot analysis; format: cell-based; details: dose 0.5-5 µM; procedure, shortened: as §1
NCI-H1975 [19] = test: Induction of apoptosis in human NCI-H1975 cells assessed as increase in cleaved-caspase 3 level at 0.5 to 5 uM after 48 hrs by Western blot analysis; format: functional, cell-based; details: dose 0.5-5 µM; procedure, shortened: as §1
NCI-H1975 [20] = test: Down regulation of AKT protein expression in human NCI-H1975 cells at 0.5 to 5 uM after 48 hrs by Western blot analysis; format: functional, cell-based; details: dose 0.5-5 µM; procedure, shortened: as §1
NCI-H1975 [21] = test: Induction of apoptosis in human NCI-H1975 cells assessed as late apoptotic cells at 5 uM incubated for 48 hrs by propidium iodide and annexin-V FITC staining based flow cytometry (Rvb =4.20 %); format: functional
NCI-H1975 [22] = test: Induction of apoptosis in human NCI-H1975 cells assessed as necrotic cells at 0.5 uM incubated for 48 hrs by propidium iodide and annexin-V FITC staining based flow cytometry (Rvb =0.18% ); format: functional
A-431 = test: Antiproliferative activity against human A431 cells incubated for 72 hrs by MTT assay; format: functional, cell-based; details: A-431, 72 h
NCI-H1975 [23] = test: Induction of apoptosis in human NCI-H1975 cells assessed as increase in cleaved-caspase 7 level at 0.5 to 5 uM after 48 hrs by Western blot analysis; format: functional, cell-based; details: dose 0.5-5 µM; procedure, shortened: as §1
[24] = target: T1, Epidermal growth factor receptor; test: Inhibition of EGFR in human A431 cells assessed as reduction in EGFR phosphorylation at Tyr-1068 residues at 0.5 to 5 uM after 48 hrs by Western blot analysis; format: cell-based; details: A-431, dose 0.5-5 µM; procedure, shortened: as §1

T1 sequence (P00533 whole entry): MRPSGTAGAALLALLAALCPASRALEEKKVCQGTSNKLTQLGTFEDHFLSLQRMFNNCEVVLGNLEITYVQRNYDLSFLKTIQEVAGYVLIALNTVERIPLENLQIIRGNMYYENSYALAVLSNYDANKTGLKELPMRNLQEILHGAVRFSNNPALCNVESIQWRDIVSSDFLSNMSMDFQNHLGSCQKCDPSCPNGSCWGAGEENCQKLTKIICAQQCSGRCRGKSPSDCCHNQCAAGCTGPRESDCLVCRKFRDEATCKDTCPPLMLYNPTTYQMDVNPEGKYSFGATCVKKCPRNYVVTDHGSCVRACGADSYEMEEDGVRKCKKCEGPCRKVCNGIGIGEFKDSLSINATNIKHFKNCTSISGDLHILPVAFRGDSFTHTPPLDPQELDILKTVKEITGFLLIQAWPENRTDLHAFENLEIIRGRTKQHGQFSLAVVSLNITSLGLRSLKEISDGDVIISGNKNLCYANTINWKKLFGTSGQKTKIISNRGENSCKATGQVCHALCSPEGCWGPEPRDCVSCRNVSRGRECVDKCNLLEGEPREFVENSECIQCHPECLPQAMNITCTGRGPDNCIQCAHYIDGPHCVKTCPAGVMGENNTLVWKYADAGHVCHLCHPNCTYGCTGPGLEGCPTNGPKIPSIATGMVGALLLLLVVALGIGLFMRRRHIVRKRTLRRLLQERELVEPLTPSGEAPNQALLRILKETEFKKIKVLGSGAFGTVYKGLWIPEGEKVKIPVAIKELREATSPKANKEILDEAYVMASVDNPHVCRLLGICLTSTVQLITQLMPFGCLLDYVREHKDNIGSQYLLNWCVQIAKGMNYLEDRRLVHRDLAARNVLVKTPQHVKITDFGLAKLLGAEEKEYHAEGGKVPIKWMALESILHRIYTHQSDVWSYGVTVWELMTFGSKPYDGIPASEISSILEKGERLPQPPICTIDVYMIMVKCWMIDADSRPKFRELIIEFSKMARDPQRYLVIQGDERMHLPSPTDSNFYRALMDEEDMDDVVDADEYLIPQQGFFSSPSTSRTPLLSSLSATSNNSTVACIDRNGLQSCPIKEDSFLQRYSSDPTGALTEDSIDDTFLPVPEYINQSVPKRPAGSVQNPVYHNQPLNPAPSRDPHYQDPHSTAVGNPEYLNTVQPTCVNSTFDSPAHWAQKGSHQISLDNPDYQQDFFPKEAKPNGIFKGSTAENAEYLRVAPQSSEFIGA
Chain of Receptor tyrosine-protein kinase erbB-2 (P04626 whole entry): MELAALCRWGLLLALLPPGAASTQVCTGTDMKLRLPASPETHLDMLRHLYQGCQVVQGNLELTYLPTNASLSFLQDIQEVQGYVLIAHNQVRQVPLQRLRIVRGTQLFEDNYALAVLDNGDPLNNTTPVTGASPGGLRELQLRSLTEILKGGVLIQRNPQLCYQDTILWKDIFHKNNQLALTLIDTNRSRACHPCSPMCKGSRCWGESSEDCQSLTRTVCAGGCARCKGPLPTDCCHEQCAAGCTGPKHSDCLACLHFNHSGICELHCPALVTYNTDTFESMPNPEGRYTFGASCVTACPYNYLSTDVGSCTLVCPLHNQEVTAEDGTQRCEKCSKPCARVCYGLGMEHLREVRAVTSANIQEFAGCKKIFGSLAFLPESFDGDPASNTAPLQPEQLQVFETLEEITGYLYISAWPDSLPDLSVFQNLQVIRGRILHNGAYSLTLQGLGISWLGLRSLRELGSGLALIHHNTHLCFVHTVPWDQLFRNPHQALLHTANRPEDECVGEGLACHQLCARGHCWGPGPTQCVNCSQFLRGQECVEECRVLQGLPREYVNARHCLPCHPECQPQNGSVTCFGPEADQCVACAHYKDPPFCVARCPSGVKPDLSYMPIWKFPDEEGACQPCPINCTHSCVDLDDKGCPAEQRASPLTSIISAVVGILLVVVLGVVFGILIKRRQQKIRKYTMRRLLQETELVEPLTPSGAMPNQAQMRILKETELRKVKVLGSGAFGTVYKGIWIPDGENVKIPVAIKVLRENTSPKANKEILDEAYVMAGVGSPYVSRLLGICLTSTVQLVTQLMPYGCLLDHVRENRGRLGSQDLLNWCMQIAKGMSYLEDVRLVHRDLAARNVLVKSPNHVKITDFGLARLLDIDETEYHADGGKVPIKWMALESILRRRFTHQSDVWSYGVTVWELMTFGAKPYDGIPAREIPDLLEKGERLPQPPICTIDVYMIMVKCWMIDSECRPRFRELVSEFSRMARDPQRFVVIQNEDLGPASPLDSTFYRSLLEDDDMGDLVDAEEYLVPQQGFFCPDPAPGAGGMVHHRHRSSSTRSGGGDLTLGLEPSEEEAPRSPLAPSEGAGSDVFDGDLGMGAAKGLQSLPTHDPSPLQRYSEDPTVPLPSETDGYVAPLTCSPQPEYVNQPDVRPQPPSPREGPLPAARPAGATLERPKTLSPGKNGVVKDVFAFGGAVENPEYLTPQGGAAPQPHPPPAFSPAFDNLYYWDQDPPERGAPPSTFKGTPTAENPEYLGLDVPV

Molecule `C=CC(=O)Nc1cc2c(Nc3ccc(F)c(Cl)c3)ncnc2cc1OCc1cn(CCCC(=O)NO)nn1` has a viability at 5 µM (NCI-H1975 [1]) of 46.1%, a viability at 0.5 µM (NCI-H1975 [2]) of 62.6% and an Activity (NCI-H1975 [3]) of 0.57%. The Activity (NCI-H1975 [4]) was 14.3%, the IC50 [5] was 0.0057 µM and the Activity (NCI-H1975 [6]) was 0.36%. It also gave an IC50 (SK-BR-3) of 30.8 µM, a viability at 2.5 µM (NCI-H1975 [7]) of 54% and an IC50 (FHC) greater than 25 µM. The Activity (NCI-H1975 [8]) was 13.07%, the IC50 (NCI-H838) was greater than 50 µM and the inhibition [9] was “Dose-dependent effect”. For the same molecule, the IC50 [10] was 1.75 µM, the Activity (NCI-H1975 [11]) was “Active” and the Activity (NCI-H1975 [12]) was 35.22%. The IC50 (L02) was greater than 25 µM, the inhibition [13] was “Dose-dependent effect” and the inhibition (NCI-H1975 [14]) was “Dose-dependent effect”. The inhibition [15] was “Active”, the IC50 (cells) was 7.61 µM and the Activity (NCI-H1975 [16]) was “Active”. The Activity (NCI-H1975 [17]) was “Active”, the inhibition [18] was “Dose-dependent effect” and the Activity (NCI-H1975 [19]) was “Active”. For the same molecule, the Activity (NCI-H1975 [20]) was “Active”, the Activity (NCI-H1975 [21]) was 18.07% and the Activity (NCI-H1975 [22]) was 0.08%. The IC50 (A-431) was 20.7 µM, the Activity (NCI-H1975 [23]) was “Active” and the inhibition [24] was “Active”.

Source: ChEMBL document CHEMBL4732162, “Design, synthesis and evaluation of novel ErbB/HDAC multitargeted inhibitors with selectivity in EGFR mutant cell lines” (Eur J Med Chem, 2021)
